For ten molecules, inhibition results are on record in ChEMBL document CHEMBL1165965, “Synthesis and structure-activity relationships of 1,2,3,4-tetrahydropyrido[2,3-b]pyrazines as potent and selective inhibitors of the anaplastic lymphoma kinase” (Bioorg Med Chem, 2010).

The target in assay [1] is Homeodomain-interacting protein kinase 3 (Homo sapiens) (UniProt Q9H422). The experiment in a line: Inhibition of HIPK3 at 1 uM.
Assay [2] relates to T1, Receptor-type tyrosine-protein kinase FLT3 (Homo sapiens), P36888 [K663Q].
T1 sequence (whole entry): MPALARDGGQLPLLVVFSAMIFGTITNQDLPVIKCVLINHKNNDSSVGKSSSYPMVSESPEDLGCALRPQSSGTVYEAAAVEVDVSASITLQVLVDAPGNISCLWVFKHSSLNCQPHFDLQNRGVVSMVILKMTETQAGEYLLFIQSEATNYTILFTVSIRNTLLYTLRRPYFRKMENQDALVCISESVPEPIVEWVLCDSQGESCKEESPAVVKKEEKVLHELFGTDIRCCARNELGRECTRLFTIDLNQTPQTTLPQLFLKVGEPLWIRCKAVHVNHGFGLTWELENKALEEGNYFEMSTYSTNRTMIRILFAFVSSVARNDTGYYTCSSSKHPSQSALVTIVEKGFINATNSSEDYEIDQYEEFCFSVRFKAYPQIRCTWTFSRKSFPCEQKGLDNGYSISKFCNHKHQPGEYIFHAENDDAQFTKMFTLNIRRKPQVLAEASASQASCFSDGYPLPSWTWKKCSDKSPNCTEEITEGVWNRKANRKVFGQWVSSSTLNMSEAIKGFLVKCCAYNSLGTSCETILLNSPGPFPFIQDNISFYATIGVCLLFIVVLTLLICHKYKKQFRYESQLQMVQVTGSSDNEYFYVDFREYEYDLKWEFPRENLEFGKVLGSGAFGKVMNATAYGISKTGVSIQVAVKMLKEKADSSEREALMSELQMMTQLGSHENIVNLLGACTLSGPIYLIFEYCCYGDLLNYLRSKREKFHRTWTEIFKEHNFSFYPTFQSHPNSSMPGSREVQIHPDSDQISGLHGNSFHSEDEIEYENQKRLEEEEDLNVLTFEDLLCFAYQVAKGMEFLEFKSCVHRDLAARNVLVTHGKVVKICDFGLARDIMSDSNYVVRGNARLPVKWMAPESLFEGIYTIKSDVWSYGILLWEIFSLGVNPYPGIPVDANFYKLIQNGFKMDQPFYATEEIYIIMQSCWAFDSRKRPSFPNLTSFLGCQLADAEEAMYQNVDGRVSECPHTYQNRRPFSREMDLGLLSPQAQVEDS
As to the kind of experiment: Inhibition of FLT3 K663Q mutant at 1 uM.

Assay [3] concerns the target RAC-beta serine/threonine-protein kinase (Homo sapiens) (UniProt P31751). The experiment in a line: Inhibition of AKT2 at 1 uM. Put shortly: (§1)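 Ambit KINOMEscan screen at a single concentration across a 250–400 kinase panel, recorded as percent inhibition. Selectivity was expressed as S(90), the fraction of kinases inhibited >90%.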
Assay [4] concerns the target T2, Inhibitor of nuclear factor kappa-B kinase subunit alpha (Homo sapiens) (UniProt O15111).
T2 sequence (whole entry): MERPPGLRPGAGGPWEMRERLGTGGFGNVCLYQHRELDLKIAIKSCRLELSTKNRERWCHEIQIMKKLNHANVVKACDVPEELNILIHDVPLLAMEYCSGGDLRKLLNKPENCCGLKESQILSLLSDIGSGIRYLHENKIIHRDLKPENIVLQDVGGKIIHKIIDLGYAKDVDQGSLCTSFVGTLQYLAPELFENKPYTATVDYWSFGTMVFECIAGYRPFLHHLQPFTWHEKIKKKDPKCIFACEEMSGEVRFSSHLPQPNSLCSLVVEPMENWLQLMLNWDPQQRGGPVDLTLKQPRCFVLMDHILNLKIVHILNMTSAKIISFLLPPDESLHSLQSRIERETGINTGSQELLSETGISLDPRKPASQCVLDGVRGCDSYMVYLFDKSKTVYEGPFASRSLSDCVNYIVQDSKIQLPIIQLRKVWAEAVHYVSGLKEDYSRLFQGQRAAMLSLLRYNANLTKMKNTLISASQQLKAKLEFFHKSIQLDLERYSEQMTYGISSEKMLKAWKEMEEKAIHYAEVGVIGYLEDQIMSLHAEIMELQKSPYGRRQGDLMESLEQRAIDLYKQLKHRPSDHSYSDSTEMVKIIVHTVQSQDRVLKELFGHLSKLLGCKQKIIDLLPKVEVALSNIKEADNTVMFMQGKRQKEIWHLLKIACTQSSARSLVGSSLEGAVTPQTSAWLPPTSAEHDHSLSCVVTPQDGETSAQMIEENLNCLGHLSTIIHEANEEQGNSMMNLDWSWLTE
The experiment in a line: Inhibition of IKK-alpha at 1 uM.

Assay [5] has as its system Tyrosine-protein kinase ABL1 (Homo sapiens), P00519 [Y253F]. The experiment in a line: Inhibition of ABL1 Y253F mutant at 1 uM. Put shortly: as §1
Assay [6] addresses T3, Mitogen-activated protein kinase 13 (Homo sapiens) (UniProt O15264).
T3 sequence (whole entry): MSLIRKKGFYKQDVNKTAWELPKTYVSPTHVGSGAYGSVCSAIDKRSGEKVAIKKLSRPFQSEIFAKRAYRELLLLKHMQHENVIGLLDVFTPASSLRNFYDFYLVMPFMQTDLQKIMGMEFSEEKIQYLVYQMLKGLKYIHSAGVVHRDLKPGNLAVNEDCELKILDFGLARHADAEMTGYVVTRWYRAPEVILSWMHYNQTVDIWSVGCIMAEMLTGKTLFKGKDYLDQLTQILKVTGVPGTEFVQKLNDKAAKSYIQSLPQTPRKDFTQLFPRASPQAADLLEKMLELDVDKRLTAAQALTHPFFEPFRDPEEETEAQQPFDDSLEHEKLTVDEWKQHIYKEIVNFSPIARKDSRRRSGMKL
As to the kind of experiment: Inhibition of p38-delta at 1 uM.

Assay [7] addresses T4, Interleukin-1 receptor-associated kinase 3 (Homo sapiens) (UniProt Q9Y616).
T4 sequence (whole entry): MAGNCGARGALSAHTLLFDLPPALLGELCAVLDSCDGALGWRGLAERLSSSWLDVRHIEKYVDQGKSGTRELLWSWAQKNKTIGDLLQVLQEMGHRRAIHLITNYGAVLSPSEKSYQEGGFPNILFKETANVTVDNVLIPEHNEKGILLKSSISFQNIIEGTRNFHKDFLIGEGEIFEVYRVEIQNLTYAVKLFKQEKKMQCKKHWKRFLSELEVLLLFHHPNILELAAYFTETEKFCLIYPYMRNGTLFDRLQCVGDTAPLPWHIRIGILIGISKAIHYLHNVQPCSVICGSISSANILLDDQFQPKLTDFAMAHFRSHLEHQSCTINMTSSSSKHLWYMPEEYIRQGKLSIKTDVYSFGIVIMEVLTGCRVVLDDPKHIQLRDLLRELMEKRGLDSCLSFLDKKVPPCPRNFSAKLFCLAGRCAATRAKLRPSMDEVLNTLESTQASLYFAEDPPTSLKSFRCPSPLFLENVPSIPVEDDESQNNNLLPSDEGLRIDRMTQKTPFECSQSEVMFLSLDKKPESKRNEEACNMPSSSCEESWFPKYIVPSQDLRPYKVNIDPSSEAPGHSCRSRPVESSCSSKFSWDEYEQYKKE
The experiment in a line: Inhibition of IRAK3 at 1 uM. Put shortly: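 Single-concentration screen on the Ambit KINOMEscan platform, run against a panel of 250–400 kinases. Per-kinase inhibition was also summarized as S(90), the fraction of kinases inhibited by more than 90%.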

RAC-beta serine/threonine-protein kinase (Homo sapiens), sequence (P31751 whole entry): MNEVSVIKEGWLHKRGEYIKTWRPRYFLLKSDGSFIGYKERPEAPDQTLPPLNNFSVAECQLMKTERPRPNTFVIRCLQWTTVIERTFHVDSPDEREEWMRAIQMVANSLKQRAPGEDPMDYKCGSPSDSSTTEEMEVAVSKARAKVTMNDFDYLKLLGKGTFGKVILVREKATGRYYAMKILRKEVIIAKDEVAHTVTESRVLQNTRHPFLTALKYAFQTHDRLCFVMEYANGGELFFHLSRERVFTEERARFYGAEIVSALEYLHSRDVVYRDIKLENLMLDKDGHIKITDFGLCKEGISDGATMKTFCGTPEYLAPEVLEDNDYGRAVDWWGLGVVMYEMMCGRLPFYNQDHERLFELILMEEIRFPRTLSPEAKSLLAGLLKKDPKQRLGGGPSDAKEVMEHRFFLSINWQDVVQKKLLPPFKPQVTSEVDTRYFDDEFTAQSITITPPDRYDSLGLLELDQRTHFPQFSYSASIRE
Homeodomain-interacting protein kinase 3 (Homo sapiens), sequence (Q9H422 whole entry, looked up): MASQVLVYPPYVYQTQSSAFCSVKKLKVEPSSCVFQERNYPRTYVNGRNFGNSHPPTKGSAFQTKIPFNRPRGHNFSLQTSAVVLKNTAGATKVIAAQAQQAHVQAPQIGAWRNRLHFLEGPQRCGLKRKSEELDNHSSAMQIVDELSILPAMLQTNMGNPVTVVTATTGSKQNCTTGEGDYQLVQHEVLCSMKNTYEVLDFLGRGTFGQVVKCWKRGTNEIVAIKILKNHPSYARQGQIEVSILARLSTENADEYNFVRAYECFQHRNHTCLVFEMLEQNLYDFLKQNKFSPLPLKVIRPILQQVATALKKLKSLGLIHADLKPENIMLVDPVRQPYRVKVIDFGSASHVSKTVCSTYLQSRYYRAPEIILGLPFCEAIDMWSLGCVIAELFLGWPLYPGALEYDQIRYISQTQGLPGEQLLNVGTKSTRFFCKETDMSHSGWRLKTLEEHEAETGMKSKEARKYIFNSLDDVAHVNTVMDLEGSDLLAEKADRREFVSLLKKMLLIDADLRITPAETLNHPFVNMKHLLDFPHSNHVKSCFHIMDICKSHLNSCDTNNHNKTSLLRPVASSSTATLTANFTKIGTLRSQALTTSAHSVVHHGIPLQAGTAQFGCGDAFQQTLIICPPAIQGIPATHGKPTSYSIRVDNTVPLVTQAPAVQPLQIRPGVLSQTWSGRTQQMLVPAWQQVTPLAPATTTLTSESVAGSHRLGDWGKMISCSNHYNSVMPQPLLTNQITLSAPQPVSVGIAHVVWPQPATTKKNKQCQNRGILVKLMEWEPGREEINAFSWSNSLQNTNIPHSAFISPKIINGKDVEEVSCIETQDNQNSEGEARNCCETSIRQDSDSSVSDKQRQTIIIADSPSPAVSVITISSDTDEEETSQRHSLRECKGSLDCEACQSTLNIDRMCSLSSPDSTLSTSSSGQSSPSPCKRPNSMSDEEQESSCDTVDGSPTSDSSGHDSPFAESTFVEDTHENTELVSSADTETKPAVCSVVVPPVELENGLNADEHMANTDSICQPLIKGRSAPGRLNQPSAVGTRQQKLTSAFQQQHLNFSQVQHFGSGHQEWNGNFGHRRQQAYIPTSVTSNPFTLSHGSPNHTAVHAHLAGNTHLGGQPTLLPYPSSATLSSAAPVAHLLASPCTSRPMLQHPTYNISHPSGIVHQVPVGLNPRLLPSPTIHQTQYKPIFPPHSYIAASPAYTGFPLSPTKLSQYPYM

One may read the inhibition as the percentage by which the read-out fell short of the control. Read a low inhibition as a weak effect. Consider `FC(F)(F)c1ccc(Cl)cc1CN1CCNc2ncc(-c3ccnc(N4CCNCC4)c3)cc21`, for which the inhibition in assay [1] was < 50%; in assay [2], 98%; in assay [3], < 50%; in assay [4], < 50%; in assay [5], < 50%; in assay [6], < 50%. Also, the inhibition in assay [7] is 74%.

Consider `CN1CCN(c2ccc(-c3cnc4c(c3)N(Cc3cc(F)ccc3F)CCN4)cn2)CC1`, for which the inhibition in assay [1] was < 50%; in assay [2] it was 80%; in assay [3], < 50%; in assay [4] it was < 50%; in assay [5], < 50%; in assay [6], < 50%. Further, the inhibition in assay [7] is < 50%.

Turning to `CN1CCN(c2ccc(-c3cnc4c(c3)N(Cc3cc(Cl)ccc3Cl)CCN4)cn2)CC1`, the inhibition was < 50% in assay [1]; 93% in assay [2]; < 50% in assay [3]; < 50% in assay [4]; < 50% in assay [5]; < 50% in assay [6]. Also, in assay [7], the inhibition is < 50%.

For `O=C(O)c1ccc(-c2cnc3c(c2)N(Cc2cc(Cl)ccc2C(F)(F)F)CCN3)cc1`, the inhibition in assay [3] and in assay [7] was < 50% each time.

Consider `CN1CCN(c2ccc(-c3cnc4c(c3)N(Cc3cc(Cl)ccc3C(F)(F)F)CCN4)cn2)CC1`, for which the inhibition in assay [1] was < 50%; in assay [2] it was 92%; in assay [3], < 50%; in assay [4] it was < 50%; in assay [5] it was < 50%; in assay [6], < 50%. Moreover, the inhibition in assay [7] was < 50%.

For the molecule `COC1CCN(C(=O)c2ccc(-c3cnc4c(c3)N(Cc3cc(Cl)ccc3C(F)(F)F)CCN4)cc2)CC1`, the inhibition in assay [3], in assay [5] and in assay [7] was < 50% each time.

Take `O=C(c1ccc(-c2cnc3c(c2)N(Cc2cc(Cl)ccc2C(F)(F)F)CCN3)cc1)N1CCC(N2CCCC2)CC1`: the inhibition in assay [3], in assay [5] and in assay [7] was < 50% each time.

For `CN1CCN(c2ccc(-c3cnc4c(c3)N(Cc3c(F)ccc(F)c3Cl)CCN4)cn2)CC1`, the inhibition in assay [1] was < 50%; in assay [2], 70%; in assay [3], < 50%; in assay [4] it was < 50%; in assay [5], 82%; in assay [6], < 50%. In assay [7], the inhibition was < 50%.

Turning to `O=C(c1ccc(-c2cnc3c(c2)N(Cc2cc(Cl)ccc2C(F)(F)F)CCN3)cc1)N1CCCCC1`, the inhibition in assay [3], in assay [5] and in assay [7] was < 50% throughout.

Regarding `CC(=O)N1CCN(c2cc(-c3cnc4c(c3)N(Cc3cc(Cl)ccc3C(F)(F)F)CCN4)ccn2)CC1`, the inhibition in assay [1] is < 50%; in assay [2] it was 93%; in assay [3], < 50%; in assay [4], < 50%; in assay [5], < 50%; in assay [6], < 50%. The inhibition in assay [7] was < 50%.
